Test results taken from ChEMBL document CHEMBL4431309, “17β-Hydroxy-18-acetoxywithanolides from Aeroponically Grown Physalis crassifolia and Their Potent and Selective Cytotoxicity for Prostate Cancer Cells” (J Nat Prod, 2016).
Activity calls are given as the source filed them. No cut-off for these calls is given here.

How the values were obtained:
NCI-H460 [1] = assay: Cytotoxicity against human NCI-H460 cells after 72 hrs by resazurin-based colorimetric assay; assay type: functional, cell-based; settings: NCI-H460, 72 h
In short: (§1)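 Human non-small-cell lung cancer line (NCI-H460). Doxorubicin was included as positive control and DMSO as negative control. The maximum concentration tested was 5.0 μM.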

SF-268 [2] = assay: Cytotoxicity against human SF268 cells after 72 hrs by resazurin-based colorimetric assay; assay type: functional, cell-based; settings: SF-268, 72 h
In short: (§2)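 Doxorubicin (positive) and DMSO (negative) were run as controls. Compounds were tested up to a highest concentration of 5.0 μM.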

LNCaP [3] = assay: Cytotoxicity against human LNCAP cells after 72 hrs by resazurin-based colorimetric assay; assay type: functional, cell-based
In short: (§3)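 Androgen-sensitive human prostate adenocarcinoma line (LNCaP). Doxorubicin served as positive control and DMSO as negative control. Compounds were tested at concentrations up to 5.0 μM.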

MCF7 [4] = assay: Cytotoxicity against human MCF7 cells after 72 hrs by resazurin-based colorimetric assay; assay type: functional, cell-based; settings: MCF7, 72 h
In short: (§4)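 Human breast cancer line (MCF-7). Doxorubicin was the positive control and DMSO the negative control. Testing went up to 5.0 μM.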

PC-3M [5] = assay: Cytotoxicity against human PC3M cells after 72 hrs by resazurin-based colorimetric assay; assay type: functional, cell-based
In short: (§5)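 Metastatic human prostate adenocarcinoma line (PC-3M). Controls were doxorubicin (positive) and DMSO (negative). The highest concentration tested was 5.0 μM.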

SF-268 [6] = assay: Cytotoxicity against human SF268 cells up to 5 uM after 72 hrs by resazurin-based colorimetric assay; assay type: functional, cell-based; in short: as §2
PC-3M [7] = assay: Cytotoxicity against human PC3M cells up to 5 uM after 72 hrs by resazurin-based colorimetric assay; assay type: functional, cell-based; in short: as §5
LNCaP [8] = assay: Cytotoxicity against human LNCAP cells up to 5 uM after 72 hrs by resazurin-based colorimetric assay; assay type: functional, cell-based; in short: as §3
NCI-H460 [9] = assay: Cytotoxicity against human NCI-H460 cells up to 5 uM after 72 hrs by resazurin-based colorimetric assay; assay type: functional, cell-based; in short: as §1
MCF7 [10] = assay: Cytotoxicity against human MCF7 cells up to 5 uM after 72 hrs by resazurin-based colorimetric assay; assay type: functional, cell-based; in short: as §4
HFF [11] = assay: Cytotoxicity against human HFF cells up to 5 uM after 72 hrs by resazurin-based colorimetric assay; assay type: cell-based; in short: as §2
HFF [12] = assay: Cytotoxicity against human HFF cells after 72 hrs by resazurin-based colorimetric assay; assay type: cell-based; in short: as §2

SMILES	IC50 (NCI-H460 [1]) [nM]	IC50 (SF-268 [2]) [nM]	IC50 (LNCaP [3]) [nM]	IC50 (MCF7 [4]) [nM]	IC50 (PC-3M [5]) [nM]	Activity (SF-268 [6])	Activity (PC-3M [7])	Activity (LNCaP [8])	Activity (NCI-H460 [9])	Activity (MCF7 [10])	Activity (HFF [11])	IC50 (HFF [12]) [nM]
CC(=O)OC[C@]12CC[C@H]3[C@@H](C[C@H]4O[C@]45CC=CC(=O)[C@]35C)[C@]1(O)[C@@H](OC(C)=O)C[C@@]2(O)[C@@](C)(O)[C@H]1CC(C)=C(C)C(=O)O1	> 2500	> 2500	1200	> 2500	1800	–	–	–	–	–	–	–
CC(=O)OC[C@]12CC[C@H]3[C@@H](CC=C4CC=CC(=O)[C@@]43C)[C@]1(O)[C@@H](O)C[C@@]2(O)[C@@](C)(O)[C@H]1CC(C)=C(C)C(=O)O1	> 2500	> 2500	190	> 2500	600	–	–	–	–	–	–	–
CC(=O)OC[C@]12CC[C@H]3[C@@H](CC=C4CC=CC(=O)[C@@]43C)[C@]1(O)[C@@H](OC(C)=O)C[C@@]2(O)[C@@](C)(O)[C@H]1CC(CO[C@@H]2O[C@H](CO)[C@@H](O)[C@H](O)[C@H]2O)=C(C)C(=O)O1	–	–	–	–	–	inactive	inactive	inactive	inactive	inactive	Non-Toxic	–
CC(=O)OC[C@]12CC[C@H]3[C@@H](CC=C4CC=CC(=O)[C@@]43C)[C@]1(O)[C@@H](OC(C)=O)C[C@@]2(O)[C@@](C)(O)[C@H]1CC(C)=C(CO[C@@H]2O[C@H](CO)[C@@H](O)[C@H](O)[C@H]2O)C(=O)O1	–	–	–	–	–	inactive	inactive	inactive	inactive	inactive	Non-Toxic	–
CC(=O)OC[C@]12CC[C@H]3[C@@H](CC=C4CC=CC(=O)[C@@]43C)[C@]1(O)CC[C@@H]2[C@@](C)(O)[C@H]1CC(C)=C(C)C(=O)O1	–	–	–	–	–	inactive	inactive	inactive	inactive	inactive	Non-Toxic	–
CC1=C(CO)C(=O)O[C@@H]([C@@H](C)[C@H]2CC[C@H]3[C@@H]4C[C@H]5O[C@]56[C@@H](O)C=CC(=O)[C@]6(C)[C@H]4CC[C@]23C)C1 [WITHAFERIN A]	< 400	< 400	–	–	410	–	–	–	–	–	–	> 6800
C/C(=C1/C(=O)C[C@H]2[C@@H]3[C@@H]4O[C@@H]4[C@@]4(O)CC=CC(=O)[C@]4(C)[C@H]3CC[C@]12C)[C@H]1C[C@]2(C)O[C@]2(C)[C@H](O)O1	–	–	–	–	–	inactive	inactive	inactive	inactive	inactive	Non-Toxic	–
CC(=O)OC[C@]12CC[C@H]3[C@@H](CC=C4CC=CC(=O)[C@@]43C)[C@]1(O)CC[C@@H]2[C@@](C)(O)[C@@H]1OC(=O)C(C)=C(C)[C@@H]1O	–	–	–	–	–	inactive	inactive	inactive	inactive	inactive	Non-Toxic	–
CC(=O)OC[C@]12CC[C@H]3[C@@H](CC=C4CC=CC(=O)[C@@]43C)[C@]1(O)[C@@H](OC(C)=O)C[C@@]2(O)[C@@](C)(O)[C@H]1CC(C)=C(CO)C(=O)O1	–	–	–	–	–	inactive	inactive	inactive	inactive	inactive	Non-Toxic	–
CC(=O)OC[C@]12CC[C@H]3[C@@H](CC=C4C[C@@H](OS(=O)(=O)O)CC(=O)[C@@]43C)[C@]1(O)CC[C@@]2(O)[C@@](C)(O)[C@H]1CC(C)=C(C)C(=O)O1	3800	> 5000	210	2200	560	–	–	–	–	–	–	> 5000
CC(=O)OC[C@]12CC[C@H]3[C@@H](CC=C4C=CCC(=O)[C@@]43C)[C@]1(O)[C@@H](OC(C)=O)C[C@@]2(O)[C@@](C)(O)[C@H]1CC(CO)=C(C)C(=O)O1	–	–	–	–	–	inactive	inactive	inactive	inactive	inactive	Non-Toxic	–
CC(=O)OC[C@]12CC[C@H]3[C@@H](CC=C4CC=CC(=O)[C@@]43C)[C@]1(O)CC[C@@]2(O)[C@@](C)(O)[C@H]1CC(C)=C(CO)C(=O)O1	> 5000	> 5000	3700	> 5000	> 5000	–	–	–	–	–	–	–
CC1=C(C)C(=O)O[C@@H]([C@](C)(O)[C@H]2CC[C@@]3(O)[C@@H]4[C@@H]5O[C@@H]5[C@@]5(O)CC=CC(=O)[C@]5(C)[C@H]4CC[C@]23C)C1	–	–	–	–	–	inactive	inactive	inactive	inactive	inactive	Non-Toxic	–
CC(=O)OC[C@]12CC[C@H]3[C@@H](CC=C4C[C@@H](OS(=O)(=O)O)CC(=O)[C@@]43C)[C@]1(O)[C@@H](OC(C)=O)C[C@@]2(O)[C@@](C)(O)[C@H]1CC(C)=C(C)C(=O)O1	2500	2800	120	> 5000	430	–	–	–	–	–	–	–
COc1cccc2c1C(=O)c1c(O)c3c(c(O)c1C2=O)C[C@@](O)(C(=O)CO)C[C@@H]3O[C@H]1C[C@H](N)[C@H](O)[C@H](C)O1 [DOXORUBICIN]	–	–	–	320	250	–	–	–	–	–	–	–
